# According to ChEMBL document CHEMBL1250420, “Identification of chalcones as in vivo liver monofunctional phase II enzymes inducers” (Bioorg Med Chem, 2010):
# Activity calls are given as the source filed them. No cut-off for these calls is given here.
# Test system: Rattus norvegicus
# Experiment: Induction glutathione-CYP1A1 in rat liver at 15 mg/kg, po qd by EROD assay
# Assay type: functional
# Conditions: not given
# In short: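 Rat liver CYP1A1 read as EROD activity: fluorescence increase from resorufin released from 7-ethoxyresorufin, in 100 mM phosphate buffer pH 7.6 with 250 µM NADPH. Oral dosing for 15 days over 3 weeks; change in specific activity expressed as % of basal-diet control, n = 5, means ± SE, Student's t-test.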
row,SMILES,Activity [%]
1,O=C(/C=C/c1ccccc1)c1ccccc1O [2'-HYDROXYCHALCONE],-60
2,COc1ccc(/C=C/C(=O)c2ccccc2)cc1 [4-METHOXY CHALCONE],-30
3,O=C(/C=C/c1cccs1)c1ccccc1O,20
4,CSc1ccc(/C=C/C(=O)c2ccccc2)cc1,750
5,O=C1CC(c2ccccc2Br)Oc2ccccc21 (stereo not drawn),30
6,O=C(/C=C/c1ccc(Cl)cc1)c1ccccc1 [4-CHLORO CHALCONE],40

# Test system: MCF7
# Experiment: Cytotoxicity against human MCF7 cells
# Assay type: functional, cell-based
# Conditions: not given
row,SMILES,Activity
1,O=C(/C=C/c1ccc(Br)cc1)c1ccccc1O,inactive
2,O=C(/C=C/c1ccccc1)c1ccccc1O [2'-HYDROXYCHALCONE],Active
3,O=c1cc(-c2ccc(Br)cc2)oc2ccccc12,inactive
4,O=C(/C=C/c1ccc2c(c1)OCO2)c1ccccc1O,inactive
5,COc1ccc(/C=C/C(=O)c2ccccc2)cc1 [4-METHOXY CHALCONE],inactive
6,CSc1ccc(/C=C/C(=O)c2ccccc2)cc1,inactive
7,O=C1CC(c2ccccc2Br)Oc2ccccc21 (stereo not drawn),Active
8,O=C(/C=C/c1ccc(Cl)cc1)c1ccccc1 [4-CHLORO CHALCONE],inactive

# Test system: Liver microsomes
# Experiment: Metabolic stability in rat liver microsome in presence of NADPH
# Assay type: ADME
# Conditions: not given
# In short: (§1)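 Female Wistar rat liver microsomes (100,000 × g pellet) at 1 mg/mL protein with 400 µM flavonoid (DMSO <1%). Incubated 0.5 h at 37 °C, with or without an NADPH-generating system (MgCl2, NADP+, glucose 6-phosphate, G6PDH) in 0.1 M phosphate pH 7.4, 1.5 mM EDTA. Heat-inactivated control included; triplicate; read by UV spectra and chromatography.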
row,Stability,SMILES
1,Stable,O=C(/C=C/c1ccc(Br)cc1)c1ccccc1O

# Test system: TK-10
# Experiment: Cytotoxicity against human TK10 cells
# Assay type: functional, cell-based
# Conditions: not given
row,SMILES,Activity
1,O=C(/C=C/c1ccc(Br)cc1)c1ccccc1O,inactive
2,O=C(/C=C/c1ccccc1)c1ccccc1O [2'-HYDROXYCHALCONE],Active
3,O=c1cc(-c2ccc(Br)cc2)oc2ccccc12,inactive
4,O=C(/C=C/c1ccc2c(c1)OCO2)c1ccccc1O,inactive
5,COc1ccc(/C=C/C(=O)c2ccccc2)cc1 [4-METHOXY CHALCONE],Active
6,CSc1ccc(/C=C/C(=O)c2ccccc2)cc1,Active
7,O=C1CC(c2ccccc2Br)Oc2ccccc21 (stereo not drawn),inactive
8,O=C(/C=C/c1ccc(Cl)cc1)c1ccccc1 [4-CHLORO CHALCONE],Active

# Target: T1, Quinone oxidoreductase (Homo sapiens) (UniProt Q08257)
# T1 sequence (whole entry): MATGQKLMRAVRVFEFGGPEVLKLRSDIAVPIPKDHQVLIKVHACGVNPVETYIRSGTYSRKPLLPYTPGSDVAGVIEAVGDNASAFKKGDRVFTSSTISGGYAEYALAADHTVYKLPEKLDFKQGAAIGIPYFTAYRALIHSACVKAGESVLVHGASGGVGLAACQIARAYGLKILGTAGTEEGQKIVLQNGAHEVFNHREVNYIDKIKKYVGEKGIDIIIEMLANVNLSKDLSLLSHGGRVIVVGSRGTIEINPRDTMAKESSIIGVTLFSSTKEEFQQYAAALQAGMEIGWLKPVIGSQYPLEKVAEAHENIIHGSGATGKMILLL
# Experiment: Induction of quinone reductase activity in human MCF7 cells
# Assay type: cell-based
# Conditions: not given
# In short: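 QR induction in MCF-7 tumour cells at 40 µM, a level chosen from a flavone dose–response; result given as ratio of QR specific activity, treated/control.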
row,Activity,SMILES
1,Active,O=C(/C=C/c1ccc(Br)cc1)c1ccccc1O
2,Active,O=C(/C=C/c1ccccc1)c1ccccc1O [2'-HYDROXYCHALCONE]

# Test system: Rattus norvegicus
# Experiment: Induction of quinone reductase activity in rat liver at 22.5 mg/kg, po qd
# Assay type: functional
# Conditions: dose 15.0 mg/kg, in the assay text read “at 15.0 mg/kg” for “at 22.5 mg/kg”
# In short: (§2)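 Oral dosing for 15 days over 3 weeks, then liver QR read as loss of 600 nm absorbance of DCPIP (80 µM) with 0.2 mM NADH, 5 µM FAD, 25 mM Tris–HCl pH 7.4, 6% BSA, 0.01% Tween 20. Specific activity expressed as % change from basal-diet control, n = 5, means ± SE, Student's t-test.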
row,SMILES,Activity [%]
1,O=C(/C=C/c1ccc(Br)cc1)c1ccccc1O,128
2,O=C(/C=C/c1ccc2c(c1)OCO2)c1ccccc1O,30

# Same assay, conditions: dose 22.5 mg/kg
row,SMILES,Activity [%]
1,O=C(/C=C/c1ccccc1)c1ccccc1O [2'-HYDROXYCHALCONE],10

# Test system: not listed separately
# Experiment: Mutagenic activity in Salmonella typhimurium TA98 assessed as […] increase in number of revertants at 225 ug/plate after 48 hrs by Ames test
# Assay type: toxicity
# Conditions: salmonella enterica subsp. enterica serovar typhimurium
# In short: (§3)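 TA98 pre-incubation Ames test without listed S9: 50 µL test solution, 500 µL 0.1 M phosphate pH 7.4 and 100 µL bacteria (2 × 10^9/mL), 60 min. Top agar with trace histidine/biotin, then 48 h at 37 °C and revertant count. Doses fall by thirds from the minimum toxic dose; DMSO and 4-NPD (20 µg/plate) controls; two independent experiments, means ± SD.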
row,SMILES,Activity
1,O=C(/C=C/c1ccccc1)c1ccccc1O [2'-HYDROXYCHALCONE],14
2,O=C(/C=C/c1cccs1)c1ccccc1O,14

# Test system: Rattus norvegicus
# Experiment: Induction glutathione-S-transferase activity in rat liver at 15 mg/kg, po qd
# Conditions: not given
row,SMILES,Activity [%]
1,O=C(/C=C/c1ccc(Br)cc1)c1ccccc1O,-30
2,O=C(/C=C/c1ccc2c(c1)OCO2)c1ccccc1O,-20

# Test system: not listed separately
# Experiment: Mutagenic activity in Salmonella typhimurium TA98 assessed as […] increase in number of revertants at 8 ug/plate after 48 hrs by Ames test
# Assay type: toxicity
# Conditions: salmonella enterica subsp. enterica serovar typhimurium
# In short: as §3
row,SMILES,Activity
1,O=C(/C=C/c1ccccc1)c1ccccc1O [2'-HYDROXYCHALCONE],16
2,O=C(/C=C/c1cccs1)c1ccccc1O,16

# Test system: Rattus norvegicus
# Experiment: Toxicity in Sprague-Dawley rat assessed as leucocyte level at 10 mg/kg/day, po
# Conditions: in vivo
row,SMILES,Activity [µL⁻¹]
1,O=C(/C=C/c1ccc(Br)cc1)c1ccccc1O,7700
2,O=C(/C=C/c1ccccc1)c1ccccc1O [2'-HYDROXYCHALCONE],5200

# Test system: HT-29
# Experiment: Cytotoxicity against human HT-29 cells
# Assay type: functional, cell-based
# Conditions: not given
row,SMILES,Activity
1,O=C(/C=C/c1ccc(Br)cc1)c1ccccc1O,inactive
2,O=C(/C=C/c1ccccc1)c1ccccc1O [2'-HYDROXYCHALCONE],Active
3,O=c1cc(-c2ccc(Br)cc2)oc2ccccc12,inactive
4,O=C(/C=C/c1ccc2c(c1)OCO2)c1ccccc1O,inactive
5,COc1ccc(/C=C/C(=O)c2ccccc2)cc1 [4-METHOXY CHALCONE],Active
6,CSc1ccc(/C=C/C(=O)c2ccccc2)cc1,inactive
7,O=C1CC(c2ccccc2Br)Oc2ccccc21 (stereo not drawn),inactive
8,O=C(/C=C/c1ccc(Cl)cc1)c1ccccc1 [4-CHLORO CHALCONE],Active

# Test system: Rattus norvegicus
# Experiment: Toxicity in Sprague-Dawley rat assessed as change in body weight at 10 mg/kg/day, po
# Conditions: in vivo
row,SMILES,Activity
1,O=C(/C=C/c1ccc(Br)cc1)c1ccccc1O,Non-toxic
2,O=c1cc(-c2ccc(Br)cc2)oc2ccccc12,Non-toxic

# Test system: not listed separately
# Experiment: Mutagenic activity in Salmonella typhimurium TA98 assessed as […] increase in number of revertants at 25 ug/plate after 48 hrs by Ames test
# Assay type: toxicity
# Conditions: salmonella enterica subsp. enterica serovar typhimurium
# In short: as §3
row,SMILES,Activity
1,O=C(/C=C/c1ccccc1)c1ccccc1O [2'-HYDROXYCHALCONE],17
2,O=C(/C=C/c1cccs1)c1ccccc1O,19

# Test system: Liver microsomes
# Experiment: Metabolic stability in rat liver microsome
# Assay type: ADME
# Conditions: not given
# In short: as §1
row,Stability,SMILES
1,Stable,O=C(/C=C/c1ccc(Br)cc1)c1ccccc1O

# Test system: not listed separately
# Experiment: Mutagenic activity in Salmonella typhimurium TA98 assessed as […] increase in number of revertants at 75 ug/plate after 48 hrs by Ames test
# Assay type: toxicity
# Conditions: salmonella enterica subsp. enterica serovar typhimurium
# In short: as §3
row,SMILES,Activity
1,O=C(/C=C/c1ccccc1)c1ccccc1O [2'-HYDROXYCHALCONE],20
2,O=C(/C=C/c1cccs1)c1ccccc1O,13

# Test system: Rattus norvegicus
# Experiment: Toxicity in Sprague-Dawley rat assessed as haemoglobin level at 10 mg/kg/day, po (RVb = 15.1 +/- 4.1 g/L)
# Conditions: in vivo
row,SMILES,Activity [g/L]
1,O=C(/C=C/c1ccc(Br)cc1)c1ccccc1O,8.4
2,O=C(/C=C/c1ccccc1)c1ccccc1O [2'-HYDROXYCHALCONE],11.3

# Test system: Rattus norvegicus
# Experiment: Toxicity in Sprague-Dawley rat assessed as glutamic-oxalate transaminase level at 10 mg/kg/day, po (RVb = 71.4 +/- 7.8 U/L)
# Conditions: in vivo
row,SMILES,Activity [U/L]
1,O=C(/C=C/c1ccc(Br)cc1)c1ccccc1O,61.7

# Test system: Rattus norvegicus
# Experiment: Toxicity in Sprague-Dawley rat assessed as glutamic-pyruvate level at 10 mg/kg/day, po (RVb = 22.8 +/-13.2 U/L)
# Conditions: in vivo
row,SMILES,Activity [U/L]
1,O=C(/C=C/c1ccc(Br)cc1)c1ccccc1O,26

# Test system: Rattus norvegicus
# Experiment: Induction of quinone reductase activity in rat liver at 15 mg/kg, po qd
# Assay type: functional
# Conditions: not given
# In short: as §2
row,SMILES,Activity [%]
1,O=C(/C=C/c1ccccc1)c1ccccc1O [2'-HYDROXYCHALCONE],10
2,O=c1cc(-c2ccc(Br)cc2)oc2ccccc12,30
3,COc1ccc(/C=C/C(=O)c2ccccc2)cc1 [4-METHOXY CHALCONE],10
4,O=C(/C=C/c1cccs1)c1ccccc1O,10
5,CSc1ccc(/C=C/C(=O)c2ccccc2)cc1,20
6,O=C1CC(c2ccccc2Br)Oc2ccccc21 (stereo not drawn),10
7,O=C(/C=C/c1ccc(Cl)cc1)c1ccccc1 [4-CHLORO CHALCONE],10

# Test system: not listed separately
# Experiment: Mutagenic activity in Salmonella typhimurium TA98 assessed as […] increase in number of revertants at 3 ug/plate after 48 hrs by Ames test
# Assay type: toxicity
# Conditions: salmonella enterica subsp. enterica serovar typhimurium
# In short: as §3
row,SMILES,Activity
1,O=C(/C=C/c1ccccc1)c1ccccc1O [2'-HYDROXYCHALCONE],13
2,O=C(/C=C/c1cccs1)c1ccccc1O,15

# Test system: Rattus norvegicus
# Experiment: Induction glutathione-S-transferase activity in rat liver at 15 mg/kg, po qd
# Assay type: functional
# Conditions: not given
# In short: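 Hepatic GST after oral dosing for 15 days over 3 weeks. Substrates 1 mM CDNB and 1 mM reduced glutathione in 100 mM phosphate buffer pH 6.5; CDNB–GSH conjugate followed at 340 nm. Specific activity given as % change from basal-diet control, n = 5, means ± SE, Student's t-test.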
row,SMILES,Activity [%]
1,O=C(/C=C/c1ccccc1)c1ccccc1O [2'-HYDROXYCHALCONE],30
2,COc1ccc(/C=C/C(=O)c2ccccc2)cc1 [4-METHOXY CHALCONE],-10
3,O=C(/C=C/c1cccs1)c1ccccc1O,10
4,CSc1ccc(/C=C/C(=O)c2ccccc2)cc1,30
5,O=C1CC(c2ccccc2Br)Oc2ccccc21 (stereo not drawn),10
6,O=C(/C=C/c1ccc(Cl)cc1)c1ccccc1 [4-CHLORO CHALCONE],-20

# Test system: Rattus norvegicus
# Experiment: Toxicity in Sprague-Dawley rat assessed as change in body weight at 250 mg/kg, po
# Assay type: organism-based
# Design: dose 250 mg/kg, route oral
# Conditions: in vivo
# In short: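 Healthy female Sprague–Dawley rats (about 200 g, 5–7 per group) given a single oral dose by intragastric syringe, suspended in saline/Tween 80 (4:1); vehicle-treated controls included. Daily weighing and observation for 3 days, then sacrifice with clinical biochemistry, haematology and organ histology.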
row,SMILES,Activity
1,O=C(/C=C/c1ccccc1)c1ccccc1O [2'-HYDROXYCHALCONE],Non-toxic

# Test system: Rattus norvegicus
# Experiment: Induction glutathione-CYP1A1 in rat liver at 15 mg/kg, po qd by EROD assay
# Conditions: not given
row,SMILES,Activity [%]
1,O=C(/C=C/c1ccc(Br)cc1)c1ccccc1O,-80
2,O=C(/C=C/c1ccc2c(c1)OCO2)c1ccccc1O,-50
